Results from ChEMBL document CHEMBL4000163, “Pyrazole derived ultra-short antimicrobial peptidomimetics with potent anti-biofilm activity” (Eur J Med Chem, 2017).
≈ marks a conversion by molar mass, not a printed value. Calls of active or inactive are those of the source. No cut-off for these calls is given here.

Assays:
[1] = tested on: Staphylococcus epidermidis; assay: Antimicrobial activity against Staphylococcus epidermidis KCTC 1917 incubated for 18 to 20 hrs by broth microdilution assay; format: functional; settings: read-out: MIC100
Summary of the method: (§1)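 Broth microdilution in 1% peptone. Inoculum was 2 × 10⁶ CFU/mL mixed 1:1 with serial 2-fold peptide dilutions and incubated 18–20 h at 37 °C. Growth was read as absorbance at 600 nm; MIC is the lowest peptide concentration giving 100% growth inhibition.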

Pseudomonas aeruginosa [2] = assay: Antimicrobial activity against Pseudomonas aeruginosa KCTC 1637 incubated for 18 to 20 hrs by broth microdilution assay; format: functional; settings: read-out: MIC100; summary of the method: as §1
Escherichia coli [3] = assay: Antimicrobial activity against Escherichia coli KCTC 1682 incubated for 18 to 20 hrs by broth microdilution assay; format: functional; settings: read-out: MIC100; summary of the method: as §1
Staphylococcus aureus [4] = assay: Antimicrobial activity against Staphylococcus aureus KCTC 1621 incubated for 18 to 20 hrs by broth microdilution assay; format: functional; settings: read-out: MIC100; summary of the method: as §1
Escherichia coli [5] = assay: Induction of inner membrane permeabilisation in Escherichia coli ML-35 assessed as ONPG hydrolysis up to 30 ug/ml by beta-galactosidase enzyme coupled spectrophotometric analysis; format: functional
Summary of the method: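 E. coli ML-35 (constitutive cytoplasmic β-galactosidase, lactose permease-deficient) washed and resuspended to OD600 0.5 in 10 mM sodium phosphate pH 7.4, 100 mM NaCl, with 1.5 mM ONPG. o-Nitrophenol release tracked spectrophotometrically over time after peptide addition at various concentrations.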

[6] = Therapeutic index, ratio of MHC for sheep RBC to geometric mean of MICs for four bacterial strains
Pseudomonas aeruginosa [7] = assay: Antibiofilm activity against multidrug-resistant Pseudomonas aeruginosa CCARM 2095 after 24 hrs by crystal violet staining based method; format: functional; settings: CCARM 2095, 24 h
Summary of the method: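 MDRPA 2095 (1×10^6 cfu/mL) in MHB with 0.2% glucose, 24 h at 37 °C with or without peptide (2-fold dilutions, 1-64 µg/mL), six wells each. Wells washed with PBS, methanol-fixed, stained with 0.1% crystal violet 5 min, stain resolubilized in 95% ethanol, absorbance at 600 nm.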

[8] = Therapeutic index, ratio of MHC for sheep RBC to MIC for Staphylococcus aureus KCTC 1621
[9] = Therapeutic index, ratio of MHC for sheep RBC to geometric mean of MICs for four bacterial strains; remark: listed apart in the source
[10] = Therapeutic index, ratio of MHC for sheep RBC to MIC for Staphylococcus epidermidis KCTC 1917
Staphylococcus aureus [11] = assay: Induction of cytoplasmic membrane depolarization in Staphylococcus aureus KCTC 1621 assessed as loss of membrane potential after 1 hr by DiSC3(5) dye based fluorescence assay; format: functional
Escherichia coli [12] = assay: Antimicrobial activity against Escherichia coli KCTC 1682 using 4 hrs trypsin incubated compound measured after overnight incubation by radial diffusion assay; format: functional
Summary of the method: (§2)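 Radial diffusion: mid-log cells (2×10^6 CFU/ml in LB) in 0.7% agarose. Peptide stock (10 mg/mL) added to trypsin in PBS (0.2 µg/mL), 4 h at 37 °C, stopped by liquid-nitrogen freezing; 10 µL on paper discs on the plates, overnight at 37 °C. Clearance-zone diameters measured.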

Escherichia coli [13] = assay: Induction of outer membrane permeabilization in Escherichia coli KCTC 1682 assessed as NPN uptake by spectrofluorophotometric analysis; format: functional
Summary of the method: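 E. coli KCTC 1682 at OD600 0.05 in 5 mM HEPES pH 7.2 with 5 mM KCN; NPN 10 µM final, background fluorescence recorded (ex 350, em 420 nm). Peptide aliquots at various concentrations added and fluorescence followed over time until no further rise.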

Enterococcus faecium = assay: Antibacterial activity against vancomycin-resistant Enterococcus faecium ATCC 51559 after 18 to 20 hrs by broth microdilution assay; format: functional; settings: read-out: MIC100
Summary of the method: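 Broth microdilution in 1% peptone: bacteria at 2 × 10⁶ CFU/mL mixed 1:1 with serial 2-fold peptide dilutions, 18-20 h at 37 °C; growth read as absorbance at 600 nm. MIC taken as lowest concentration giving 100% growth inhibition.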

Staphylococcus aureus [14] = assay: Antimicrobial activity against Staphylococcus aureus KCTC 1621 using 4 hrs trypsin incubated compound measured after overnight incubation by radial diffusion assay; format: functional; summary of the method: as §2
Pseudomonas aeruginosa [15] = assay: Potency index, ratio of melittin MIC100 to compound MIC100 for Pseudomonas aeruginosa KCTC 1637; format: functional
Pseudomonas aeruginosa [16] = assay: Potency index, ratio of LL-37 MIC100 to compound MIC100 for Pseudomonas aeruginosa KCTC 1637; format: functional
Staphylococcus aureus [17] = assay: Potency index, ratio of melittin MIC100 to compound MIC100 for Staphylococcus aureus KCTC 1621; format: functional
Staphylococcus aureus [18] = assay: Potency index, ratio of LL-37 MIC100 to compound MIC100 for Staphylococcus aureus KCTC 1621; format: functional

Compound	MIC [1] [µg/mL]	MIC (Pseudomonas aeruginosa [2]) [µg/mL]	MIC (Escherichia coli [3]) [µg/mL]	MIC (Staphylococcus aureus [4]) [µg/mL]	other results
N=C(N)NCCC[C@H](NC(=O)c1nn(CCc2cccc3ccccc23)cc1N)C(N)=O	> 64	> 64	> 64	> 64	
N=C(N)NCCC[C@H](NC(=O)c1nn(CCc2cccc3ccccc23)cc1NC(=O)[C@H](CCCNC(=N)N)NC(=O)c1nn(CCc2cccc3ccccc23)cc1NC(=O)[C@@H](N)CCCNC(=N)N)C(N)=O	32 (≈ 31.6 µM)	8 (≈ 7.9 µM)	32 (≈ 31.6 µM)	4 (≈ 3.95 µM)	
CCC(CC)Cn1cc(NC(=O)[C@@H](N)CCCNC(=N)N)c(C(=O)N[C@@H](CCCNC(=N)N)C(N)=O)n1	> 64	> 64	> 64	> 64	
CCC(CC)Cn1cc(N)c(C(=O)N[C@@H](CCCNC(=N)N)C(N)=O)n1	> 64	> 64	> 64	> 64	
N=C(N)NCCC[C@@H]1NC(=O)c2nn(CCC(c3ccccc3)c3ccccc3)cc2NC(=O)CSCC(C(N)=O)NC(=O)[C@H](CCCNC(=N)N)NC(=O)c2nn(CCC(c3ccccc3)c3ccccc3)cc2NC1=O (some centres not stated)	64 (≈ 59.3 µM)	> 64	> 64	16 (≈ 14.8 µM)	
N=C(N)NCCC[C@H](NC(=O)c1nn(CCCc2ccccc2)cc1NC(=O)[C@@H](N)CCCNC(=N)N)C(N)=O	> 64	> 64	> 64	64 (≈ 115 µM)	
N=C(N)NCCC[C@H](NC(=O)c1nn(CCc2cccc3ccccc23)cc1NC(=O)[C@@H](N)CCCNC(=N)N)C(N)=O	> 64	> 64	> 64	32 (≈ 54 µM)	
N=C(N)NCCC[C@H](NC(=O)c1nn(CCC(c2ccccc2)c2ccccc2)cc1N)C(N)=O	> 64	32 (≈ 67.1 µM)	> 64	> 64	
N=C(N)NCCC[C@H](NC(=O)c1nn(CCc2cccc3ccccc23)cc1NC(=O)[C@H](CCCNC(=N)N)NC(=O)c1nn(CCc2cccc3ccccc23)cc1NC(=O)[C@H](CCCNC(=N)N)NC(=O)c1nn(CCc2cccc3ccccc23)cc1N)C(N)=O	64 (≈ 50.2 µM)	> 64	> 64	8 (≈ 6.27 µM)	
CC[C@H](C)[C@H](NC(=O)[C@H](CCCCN)NC(=O)[C@H](CCC(=O)O)NC(=O)[C@H](CCCCN)NC(=O)[C@H](CO)NC(=O)[C@H](CCCCN)NC(=O)[C@H](CCCNC(=N)N)NC(=O)[C@H](Cc1ccccc1)NC(=O)[C@H](Cc1ccccc1)NC(=O)[C@H](CC(=O)O)NC(=O)CNC(=O)[C@H](CC(C)C)NC(=O)[C@@H](N)CC(C)C)C(=O)NCC(=O)N[C@@H](CCCCN)C(=O)N[C@@H](CCC(=O)O)C(=O)N[C@@H](Cc1ccccc1)C(=O)N[C@@H](CCCCN)C(=O)N[C@@H](CCCNC(=N)N)C(=O)N[C@H](C(=O)N[C@H](C(=O)N[C@@H](CCC(N)=O)C(=O)N[C@@H](CCCNC(=N)N)C(=O)N[C@H](C(=O)N[C@@H](CCCCN)C(=O)N[C@@H](CC(=O)O)C(=O)N[C@@H](Cc1ccccc1)C(=O)N[C@@H](CC(C)C)C(=O)N[C@@H](CCCNC(=N)N)C(=O)N[C@@H](CC(N)=O)C(=O)N[C@@H](CC(C)C)C(=O)N[C@H](C(=O)N1CCC[C@H]1C(=O)N[C@@H](CCCNC(=N)N)C(=O)N[C@H](C(=O)N[C@@H](CCC(=O)O)C(=O)N[C@@H](CO)C(=O)O)[C@@H](C)O)C(C)C)[C@@H](C)CC)C(C)C)[C@@H](C)CC [CATHELICIDIN]	32 (≈ 7.12 µM)	64 (≈ 14.2 µM)	32 (≈ 7.12 µM)	32 (≈ 7.12 µM)	Activity (Escherichia coli [5]): Active; TI [6]: 25.6; IC90 (Pseudomonas aeruginosa [7]): 64 µg/mL (≈ 14.2 µM); TI [8]: 25.6; TI [9]: 25.6; TI [10]: 25.6; Activity (Staphylococcus aureus [11]): Active
CC[C@H](C)[C@H](NC(=O)CN)C(=O)NCC(=O)N[C@@H](C)C(=O)N[C@H](C(=O)N[C@@H](CC(C)C)C(=O)N[C@@H](CCCCN)C(=O)N[C@H](C(=O)N[C@@H](CC(C)C)C(=O)N[C@H](C(=O)N[C@H](C(=O)NCC(=O)N[C@@H](CC(C)C)C(=O)N1CCC[C@H]1C(=O)N[C@@H](C)C(=O)N[C@@H](CC(C)C)C(=O)N[C@H](C(=O)N[C@@H](CO)C(=O)N[C@@H](Cc1c[nH]c2ccccc12)C(=O)N[C@H](C(=O)N[C@@H](CCCCN)C(=O)N[C@@H](CCCNC(=N)N)C(=O)N[C@@H](CCCCN)C(=O)N[C@@H](CCCNC(=N)N)C(=O)N[C@@H](CCC(N)=O)C(=O)N[C@@H](CCC(N)=O)C(N)=O)[C@@H](C)CC)[C@@H](C)CC)[C@@H](C)O)[C@@H](C)O)C(C)C)C(C)C [MELITTIN]					Activity (Escherichia coli [5]): Active; TI [6]: 0.5; Activity (Escherichia coli [12]): inactive; TI [8]: 0.5; TI [9]: 0.5; Activity (Escherichia coli [13]): Dose-dependent effect; TI [10]: 0.5; Activity (Staphylococcus aureus [11]): Active; MIC (Enterococcus faecium): 16 µg/mL (≈ 5.62 µM); Activity (Staphylococcus aureus [14]): inactive
N=C(N)NCCC[C@H](NC(=O)c1nn(CCC(c2ccccc2)c2ccccc2)cc1NC(=O)[C@H](CCCNC(=N)N)NC(=O)c1nn(CCC(c2ccccc2)c2ccccc2)cc1N)C(N)=O	32 (≈ 34.2 µM)	32 (≈ 34.2 µM)	32 (≈ 34.2 µM)	8 (≈ 8.55 µM)	
N=C(N)NCCC[C@H](NC(=O)c1nn(CCC(c2ccccc2)c2ccccc2)cc1NC(=O)[C@H](CCCNC(=N)N)NC(=O)c1nn(CCC(c2ccccc2)c2ccccc2)cc1NC(=O)[C@H](CCCNC(=N)N)NC(=O)c1nn(CCC(c2ccccc2)c2ccccc2)cc1N)C(N)=O	64 (≈ 45.9 µM)	> 64	64 (≈ 45.9 µM)	32 (≈ 22.9 µM)	
N=C(N)NCCC[C@H](NC(=O)c1nn(CCCc2ccccc2)cc1N)C(N)=O	> 64	> 64	> 64	> 64	
N=C(N)NCCC[C@H](NC(=O)c1nn(CCC(c2ccccc2)c2ccccc2)cc1NC(=O)[C@@H](N)CCCNC(=N)N)C(N)=O	> 64	8 (≈ 12.6 µM)	> 64	8 (≈ 12.6 µM)	Ratio (Pseudomonas aeruginosa [15]): 2 - 4; Ratio (Pseudomonas aeruginosa [16]): 4 - 8; Ratio (Staphylococcus aureus [17]): 2 - 4; Ratio (Staphylococcus aureus [18]): 4 - 8
